A selection: hits, their analogues and other compounds. The true share with any hit is near 0.95%.
G6PDH counter: L. mesenteroides G6PDH inhibitors, counter-screen for G6PDH-coupled screening assays, biochemical, Leuconostoc mesenteroides enzyme | glucose-6-phosphate dehydrogenase [Leuconostoc mesenteroides] | Purified L. mesenteroides G6PDH, diaphorase/resazurin coupled fluorescence, 45 min | inhibition, % at 5 µM | 200,000 compounds, 0.12% hits | AID 1020, 2008; in the data active = inhibition above about 50%
Diaphorase inh: diaphorase inhibitors and chemical oxidizers, primary screen, counter-screen for diaphorase-coupled primary assays, biochemical, uHTS, resorufin fluorescence; diaphorase resazurin-to-resorufin fluorescence, NADH, 16 min; bacterial (C. kluyveri) enzyme, not human; inhibition, % at 20 µM; 190,000 compounds, 0.69% hits; AID 1217, 2008;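 active = primary screen inhibition at 20 µM above a set limit, cut at about 50% in these data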
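System: Bacterial diaphorase enzyme (C. kluyveri) | Incubation: 16-min room-temperature incubation before reading | Benchmarks: No-NADH positive control and DMSO neutral control | Measured by: Resorufin fluorescence 544/590 nm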
HKDC1 inhibitor: HKDC1 hexokinase inhibitors, primary screen, biochemical, fluorescence, uHTS | 340,000 compounds, 0.16% hits | AID 493160, 2011 | inhibition, % at 20 µM | recombinant HKDC1, G6PDH/diaphorase resazurin coupled fluorescence | Q2TB90;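 active = inhibition above about 35% when tested at 20 µM, limit read from the data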
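Assay system: recombinant HKDC1 hexokinase; detection: coupled resazurin fluorescence, excitation 525 nm, emission 613 nm; benchmarks: DMSO-plus-enzyme-mix negative control, buffer-substituted positive control; compound dosing: single 20 µM dose; schedule: 90 min at room temperature in dark; also added: glucose plus 1 mM ATP as hexokinase substrates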
p97 inhibitor: inhibitors of human p97 ATPase, primary screen, biochemical; Transitional endoplasmic reticulum ATPase (Homo sapiens), P55072; inhibition, % at 8 µM; AID 1481, 2009; 220,000 compounds, 0.42% hits; recombinant p97 ATPase, Kinase-Glo ATP luminescence, 3 h; in the data active = inhibition above about 15%
SUMO HTRF inh: inhibitors of in vitro SUMOylation cascade, primary screen, biochemical, HTRF, uHTS; HTRF SUMOylation assay, SAE1/SAE2 + UBC9; SUMO-conjugating enzyme UBC9 (Homo sapiens), P63279; 290,000 compounds, 0.36% hits; inhibition, % at 35 µM; in the data active = inhibition above about 50%, passing the limit was not always enough
Target sequence (P63279 whole entry, looked up): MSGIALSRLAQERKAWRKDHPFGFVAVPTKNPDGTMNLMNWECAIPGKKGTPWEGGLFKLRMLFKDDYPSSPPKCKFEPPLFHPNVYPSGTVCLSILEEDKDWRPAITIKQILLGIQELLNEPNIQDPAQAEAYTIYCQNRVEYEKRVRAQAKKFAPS
A number is an active result; . = inactive; / = no result shown.

SMILES	G6PDH counter	Diaphorase inh	HKDC1 inhibitor	p97 inhibitor	SUMO HTRF inh
O=C(NC1CCCCC1)C1(S(=O)(=O)c2ccc(Cl)cc2)CC1	/	/	.	/	.
CCc1ccccc1OCC(=O)N1CCN(c2ncccn2)CC1	/	/	.	/	/
Cc1ccc[n+](CC(=O)c2ccc(NC(=O)c3ccccc3)cc2)c1	.	.	.	.	.
CCOc1ccc(C(=O)N/N=C/c2ccc(-c3ccc(S(=O)(=O)Nc4ncccn4)cc3)o2)cc1	.	.	.	.	.
COc1ccccc1Nc1ccc2nonc2c1[N+](=O)[O-]	/	/	.	/	.
CC(=O)N(\C=C/C=C/C=C1\Sc2ccccc2C1=O)c1ccccc1	.	53	.	.	69
CCOC(=O)c1c(C)[nH]c(N=Nc2ccccc2Cl)c1C	/	/	.	.	.
Cn1c(-c2ccc(C=O)s2)nc2ccccc21	.	.	.	.	56
CCN1c2ccccc2N(C)C1(C)c1ccccc1 (centres undefined)	.	59	.	.	.
COc1ccc(Br)cc1C1CC(=O)N2CN(C)CSC2=C1C#N (centres undefined)	.	.	.	.	.
CCC(=O)N(c1nnc(SCC(=O)Nc2ccccc2Cl)s1)C1CC1	/	/	.	/	/
NC(=S)n1[nH]c(-c2ccc([N+](=O)[O-])cc2)c(N=Nc2ccc(O)cc2)c1=O	.	.	.	.	.
CCOC(=O)C1=C(COC(=O)CNS(=O)(=O)c2c(F)cc(F)cc2Br)NC(=O)NC1C (centres undefined)	/	/	.	/	/
N=C1S/C(=C\c2ccc(-c3ccccc3C(=O)O)o2)C(=O)N1c1ccc2c(c1)OCO2	.	67	.	.	.
O=[N+]([O-])c1c(NCCCO)cc(Sc2ccc(Cl)cc2)c2nonc12	.	54.1	.	.	.
CCOC(=O)C1=C(Cc2ccc(C)cc2)C(=O)c2ccccc2C1=O	54	.	/	.	.
CCOC(=O)c1c(C)sc2c1N(C(=O)CN1CCOCC1)c1cc(Cl)ccc1S2	.	57	.	.	.
NC(=O)c1ccnc2c(O)cccc12	/	/	.	/	/
Cc1cccc(NCc2ccc(O)c3ncccc23)c1	.	78	.	.	.
Cc1cc(-c2n[nH]c(=S)n2/N=C/c2ccc(Cl)c([N+](=O)[O-])c2)n[nH]1	.	.	.	.	.
COc1cc(C(=O)NNC(=S)NC(=O)c2ccc(Cl)cc2)cc(OC)c1OC	.	61	.	.	.
CC(=O)Oc1ccc(N(C(C)=O)S(=O)(=O)c2ccc(C)cc2C)c2ccccc12	/	/	.	/	.
COC(=O)c1c(NC(=O)CSc2nnc(-c3ccco3)n2Cc2ccccc2)sc(C)c1C	.	57.2	.	.	.
CC(C)Cn1c(CCNC(=O)c2ccco2)nc2ccccc21	/	/	.	/	/
CN(CC(=O)Nc1ccccc1Br)C(=O)c1ccccc1OCc1ccccc1Cl	/	/	.	/	/
SMILES	G6PDH counter	Diaphorase inh	HKDC1 inhibitor	p97 inhibitor	SUMO HTRF inh
O=C(CSc1nnnn1-c1ccc(F)cc1)c1ccc(O)c(O)c1	.	50	.	.	.
Cc1ccc(/C=N/n2c(-c3ccncc3)n[nH]c2=S)cc1	.	60	.	.	.
COc1cc(CNc2ccc3[nH]c(=O)[nH]c3c2)cc(Br)c1OCC(=O)NC(C)(C)C	.	.	.	.	.
COc1ccc(-c2nc(SCC(=O)Nc3cc(C)on3)n[nH]2)cc1	.	.	.	.	50
CN(C)c1cccc2c(C=C(C#N)C#N)ccc(N(C)C)c12	.	62	.	.	.
CC1CCN(C(=O)COC(=O)c2ccc3c(c2)OCO3)CC1	.	.	.	.	.
NC(=S)n1[nH]c(-c2ccc([N+](=O)[O-])cc2)c(N=Nc2cccc(Cl)c2)c1=O	.	51	.	.	/
Cc1ccc(C(=O)NC(=S)NNC(=O)CC#N)cc1	.	57	.	.	.
O=C(Nc1cccc2nsnc12)c1ccc(-c2ccc(Br)cc2)o1	.	.	.	.	73
COc1cccc(NS(=O)(=O)c2ccc3c(c2)C2C=CCC2C(c2ccc(C(=O)O)cc2)N3)c1 (centres undefined)	.	.	.	15	/
O=C1CCC(C(=O)N2CCCCCC2)CN1Cc1cccc(C(F)(F)F)c1 (centres undefined)	/	/	.	/	.
COC(=O)c1ccc(CNC(=O)CCNC(=O)c2ccco2)cc1	/	/	.	/	/
O=[N+]([O-])c1ccc(N/N=C/c2cccc(O)c2O)c(S(=O)(=O)N2CCOCC2)c1	.	.	.	.	50.9

Screening results as filed in PubChem BioAssay.
